Statin myotox sup = protects C2C12 myotubes from simvastatin toxicity | rescue of ATP level, % at 7.49 µM | AID 602340 | ATP luminescence, 48 h; scaled: DMSO 0, geranylgeraniol control 100 | hit rate 0.78% among 330,000;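 active = mean ATP rescue above about 67%, or every replicate alone reaching that limit, limit read from the data, passing the limit was not always enough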;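 note: myotubes were challenged with 10 µM simvastatin during compound exposure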
SR-BI HDL uptake = mouse SR-BI HDL lipid transfer inhibition; ldlA[mSR-BI] CHO cells, DiI-HDL uptake fluorescence, 3 h; Q61009; inhibition, % at 12.5 µM; hit rate 0.96% among 320,000; AID 488896;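 active = mean replicate inhibition of at least 70% and a set share of replicates each scoring 70 or more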;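 note: 0% = median of neutral control wells and 100% = median of positive control wells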
Target sequence (Q61009 whole entry, looked up): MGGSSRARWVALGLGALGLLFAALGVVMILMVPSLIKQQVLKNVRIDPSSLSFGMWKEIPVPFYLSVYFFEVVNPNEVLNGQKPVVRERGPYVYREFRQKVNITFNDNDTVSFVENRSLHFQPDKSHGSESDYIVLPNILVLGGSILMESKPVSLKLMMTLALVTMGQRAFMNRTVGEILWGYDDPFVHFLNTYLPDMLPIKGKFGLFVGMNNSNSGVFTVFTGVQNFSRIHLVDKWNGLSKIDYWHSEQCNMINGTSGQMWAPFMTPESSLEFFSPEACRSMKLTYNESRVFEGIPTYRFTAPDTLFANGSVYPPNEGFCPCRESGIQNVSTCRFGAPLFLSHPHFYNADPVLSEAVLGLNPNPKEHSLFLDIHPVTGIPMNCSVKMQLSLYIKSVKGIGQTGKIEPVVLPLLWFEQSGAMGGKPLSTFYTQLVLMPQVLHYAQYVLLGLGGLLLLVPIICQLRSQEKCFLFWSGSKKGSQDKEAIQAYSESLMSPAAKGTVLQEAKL
Vif imaging = blocks HIV Vif function | inhibition, % at 7.49 µM | HEK293T cells, Vif self-association by quenched fluorescence, imaging, 24 h | hit rate 0.35% among 340,000; in the data active = inhibition above about 50%, passing the limit was not always enough
SR-BI DiI-HDL act = activators of SR-BI mediated HDL lipid uptake. CHO ldlA[mSR-BI] cells, DiI-HDL uptake fluorescence, 3 h; 100 = double the neutral-control signal. activation, % at 12.5 µM. hit rate 0.096% among 320,000;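 active = mean replicate activation of at least 60% and every replicate at or above 60%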;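 note: 0% = median plate neutral-control signal and 100% = twice that signal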
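Material – SR-BI-overexpressing, LDLR-lacking CHO cells · Medium – BSA-supplemented, HEPES-buffered Ham's F12, pH 7.4 · Doses – single concentration · Times – compound with DiI-HDL co-incubation, 3 h at 37 °C · Measured by – bottom-read fluorescence, 550/595 nm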
Numbers without * were called inactive. The list is not random: actives were taken first. Their share in the collection is about 1.7%.

Screening C=CCOc1ccc(Br)cc1/C=N/O returned Statin myotox sup 126*, SR-BI HDL uptake -16, Vif imaging 4 and SR-BI DiI-HDL act 16.
COc1ccc(C2NC(C(=O)O)Cc3c2[nH]c2ccccc32)cc1OC (configuration not stated) was read as Statin myotox sup 116*, SR-BI HDL uptake -17, Vif imaging 4 and SR-BI DiI-HDL act 17.
Screening COc1ccc(NC(=O)C(=O)NCCN2CCN(C(=O)c3ccc(C(C)(C)C)cc3)CC2)cc1 returned Statin myotox sup -4, SR-BI HDL uptake 77* and SR-BI DiI-HDL act -77.
Cn1cc(S(=O)(=O)N2CCN(c3ccccc3F)CC2)c(=O)n(C)c1=O was read as Statin myotox sup 19, SR-BI HDL uptake -3, Vif imaging -7 and SR-BI DiI-HDL act 3.
Screening COc1ccc(NC(=O)NCCN2CCc3ccccc3C2)cc1 returned SR-BI HDL uptake -10, Vif imaging 3 and SR-BI DiI-HDL act 10.
C[C@H](CO)N1C[C@H](C)[C@H](CN(C)S(=O)(=O)c2ccc(Cl)cc2)Oc2ccc(N(C)C)cc2C1=O was read as Statin myotox sup 5.
`CC(=O)c1cccc(Nc2nc(-c3sc(N)nc3C)cs2)c1` gave Statin myotox sup -7, SR-BI HDL uptake 42, Vif imaging 11 and SR-BI DiI-HDL act -42.
CC(C)(C)NC(=O)C(c1ccc(O)cc1)N(Cc1ccc2c(c1)OCO2)C(=O)CCl (configuration not stated) was read as Statin myotox sup 5 and Vif imaging 80*.
`Cc1ccc(S(=O)(=O)N2CCN(C(=O)c3c(C)nn(-c4ccccc4)c3Cl)CC2)cc1` gave Statin myotox sup 27, SR-BI HDL uptake 2, Vif imaging 5 and SR-BI DiI-HDL act -2.
COc1ccc(-c2c(-c3cc(OC)cc(OC)c3)n(C)c3ccc(-c4ccc(N(C)C)nc4)cc23)cc1 was read as Statin myotox sup -33, SR-BI HDL uptake 83*, Vif imaging -1 and SR-BI DiI-HDL act -83.
For CC(=O)Nc1ccc(SCC(=O)NC(=O)c2ccc(S(=O)(=O)N(C)C)cc2)cc1 the results were Statin myotox sup 0, SR-BI HDL uptake -55, Vif imaging 83* and SR-BI DiI-HDL act 55.
N#C/C(=C/C1=C(N2CCOCC2)C(=C/c2ccccc2)/CC1)C(=O)Nc1ccccc1F was read as Statin myotox sup -37, SR-BI HDL uptake 75*, Vif imaging 14 and SR-BI DiI-HDL act -75.
Screening CCCCOc1ccc(-c2ncc(N)cn2)cc1 returned SR-BI HDL uptake -313, Vif imaging -5 and SR-BI DiI-HDL act 313*.
Screening Cc1c(C(=O)N2CCc3ccccc32)oc2c1C(=O)CC(C)(C)C2 returned Statin myotox sup 112*, SR-BI HDL uptake 34, Vif imaging -7 and SR-BI DiI-HDL act -34.
`CCCSc1nnc(CN2CCOCC2)n1C` gave Statin myotox sup 111*, SR-BI HDL uptake -20, Vif imaging 28 and SR-BI DiI-HDL act 19.
`Fc1ccc(NC(=S)Nc2ccc(F)c(Cl)c2)cc1Cl` gave Statin myotox sup 69*, SR-BI HDL uptake 25, Vif imaging -12 and SR-BI DiI-HDL act -25.
CCCN(C)C[C@@H]1Oc2cc(C#CCC3CCCC3)ccc2S(=O)(=O)N([C@H](C)CO)C[C@H]1C was read as Statin myotox sup -37.
For COC(=O)/C(=C\Nc1ccc(Cl)cc1Cl)NC(=O)c1ccc(OC)cc1 the results were Statin myotox sup -53, SR-BI HDL uptake 83*, Vif imaging -1 and SR-BI DiI-HDL act -83.
Screening Cc1ccc(-c2cc(C(=O)N/N=C/c3c(C)nn(C)c3C)c3ccccc3n2)cc1C returned Statin myotox sup -4, SR-BI HDL uptake 86*, Vif imaging -35 and SR-BI DiI-HDL act -86.
Screening O=c1[nH]c2ccc(NC(=S)Nc3ccc(Cl)cc3)cc2[nH]1 returned Statin myotox sup 41, SR-BI HDL uptake 4, Vif imaging -2 and SR-BI DiI-HDL act -4.
For COc1cccc(S(=O)(=O)N[C@@H]2CC[C@H](CC(=O)NCc3ccc(F)cc3)O[C@@H]2CO)c1 the results were Statin myotox sup 4.
Screening COc1ccccc1NC(=O)Nc1nc(CC(=O)Nc2ccc(OC)c(OC)c2)cs1 returned Statin myotox sup -12, SR-BI HDL uptake 82* and SR-BI DiI-HDL act -82.
Screening Cc1ccc(C(C(=O)NCc2ccco2)N(C(=O)Cn2nnc3ccccc32)c2ccccc2)o1 (configuration not stated) returned Statin myotox sup 12, SR-BI HDL uptake -7 and SR-BI DiI-HDL act 7.
Screening N/C(CC(=O)Nc1cccc(C(F)(F)F)c1)=N/O returned Statin myotox sup 5, SR-BI HDL uptake -89, Vif imaging -2 and SR-BI DiI-HDL act 89*.
For O=C(C[C@H]1C[C@H]2c3cc(NC(=O)NC4CCCCC4)ccc3O[C@H]2[C@@H](CO)O1)NCc1cccnc1 the results were Statin myotox sup 8.
C[C@@H]1CN([C@H](C)CO)C(=O)c2cc(NC(=O)Nc3cccc4ccccc34)ccc2O[C@@H]1CN(C)Cc1ccc(C(=O)Nc2ccccc2N)cc1 was read as Statin myotox sup 149*.
CCOC(=O)c1cnn(-c2ccccc2)c1-n1cccc1 was read as Statin myotox sup 107*, SR-BI HDL uptake 5, Vif imaging 1 and SR-BI DiI-HDL act -5.
For C[C@@H]1CN([C@@H](C)CO)S(=O)(=O)c2ccc(-c3ccc(C(=O)N(C)C)cc3)cc2O[C@H]1CN(C)C(=O)C1CCC1 the results were Statin myotox sup 0.
`Cc1c(C(=O)Oc2cccc3ccccc23)cnn1-c1ccccc1` gave Statin myotox sup 100* and Vif imaging -17.
`CCN(CC)S(=O)(=O)c1cccc(NC(=O)/C=C/c2ccc([N+](=O)[O-])cc2)c1` gave Statin myotox sup 31, SR-BI HDL uptake 76*, Vif imaging -1 and SR-BI DiI-HDL act -76.
`C[C@H]1CN([C@@H](C)CO)C(=O)Cc2cc(NS(=O)(=O)c3cn(C)cn3)ccc2O[C@@H]1CN(C)Cc1ccc(C(=O)Nc2ccccc2N)cc1` gave Statin myotox sup 25.
`O=C(CSc1nnc2c(n1)[nH]c1ccc(F)cc12)OCc1ccccc1` gave Statin myotox sup 85*, SR-BI HDL uptake -10 and SR-BI DiI-HDL act 10.
O=[N+]([O-])c1ccc(N/N=C\c2cccnc2)nc1 was read as SR-BI HDL uptake -6, Vif imaging 0 and SR-BI DiI-HDL act 6.
Screening C/C(NCc1ccccc1)=C(\C#N)C(=O)NCc1ccccc1 returned Statin myotox sup -20, SR-BI HDL uptake -19, Vif imaging -2 and SR-BI DiI-HDL act 19.
C[C@@H]1CN([C@H](C)CO)C(=O)Cc2cc(NS(=O)(=O)c3cn(C)cn3)ccc2O[C@@H]1CN(C)S(C)(=O)=O was read as Statin myotox sup 23.
`CO[C@H]1CN(C)C(=O)c2cc(NC(=O)C3CCCCC3)ccc2OC[C@H](C)N(Cc2nccs2)C[C@@H]1C` gave Statin myotox sup 2.
